PfGluPho inh = PfG6PD (Plasmodium falciparum) enzyme inhibition; PfGluPho enzyme, NADPH resazurin-diaphorase fluorescence; inhibition, % at 20 µM; actives 0.78% (n = 350,000);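 active = inhibition reaching at least a set limit at 20 µM in the primary screen, cut at about 59% in these data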;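 note: 0% = DMSO wells with substrate and 100% = DMSO wells lacking glucose-6-phosphate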
A3A deaminase = blocks human APOBEC3A ssDNA deamination; recombinant A3A, FAM/TAMRA ssDNA deamination fluorescence; inhibition, % at 20 µM; actives 0.41% (n = 330,000); AID 493011;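 active = at least 40% inhibition at 20 µM here, with at most 30% in a related deaminase screen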;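 note: plate controls were A3A with DMSO for no effect and wells lacking A3A enzyme for full effect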
Target sequence (P31941 whole entry, looked up): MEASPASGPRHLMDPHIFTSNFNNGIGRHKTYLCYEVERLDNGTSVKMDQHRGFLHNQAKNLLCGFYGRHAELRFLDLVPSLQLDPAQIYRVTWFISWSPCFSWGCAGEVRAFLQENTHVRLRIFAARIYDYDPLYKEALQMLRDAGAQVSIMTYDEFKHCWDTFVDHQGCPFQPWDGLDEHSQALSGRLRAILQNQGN
A3G deaminase = inhibitors of human APOBEC3G DNA deaminase. Q9HC16. recombinant A3G, ssDNA deamination FAM/TAMRA fluorescence. inhibition, % at 20 µM. actives 0.28% (n = 330,000). AID 493012;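 active = inhibition of at least 40% at 20 µM, with no more than 30% in the related APOBEC3A deaminase screen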;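 note: plate controls were DMSO wells with A3G for no effect and wells lacking A3G enzyme for full effect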
Target sequence (Q9HC16 whole entry, looked up): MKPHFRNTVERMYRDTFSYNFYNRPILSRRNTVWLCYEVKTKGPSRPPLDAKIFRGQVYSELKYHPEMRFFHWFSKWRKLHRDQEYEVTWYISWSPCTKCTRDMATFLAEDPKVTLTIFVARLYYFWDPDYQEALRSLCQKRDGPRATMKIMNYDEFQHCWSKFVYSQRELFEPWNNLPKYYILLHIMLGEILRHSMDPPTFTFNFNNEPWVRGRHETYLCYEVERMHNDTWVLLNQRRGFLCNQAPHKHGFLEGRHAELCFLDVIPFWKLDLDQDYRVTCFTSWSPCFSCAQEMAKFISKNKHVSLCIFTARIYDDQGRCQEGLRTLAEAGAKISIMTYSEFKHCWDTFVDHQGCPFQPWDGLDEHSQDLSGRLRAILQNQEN
HKDC1 inhibitor = HKDC1 (human) hexokinase inhibition | inhibition, % at 20 µM | actives 0.16% (n = 340,000) | Q2TB90 | recombinant HKDC1, G6PDH/diaphorase resazurin coupled fluorescence;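 active = inhibition above about 35% when tested at 20 µM, limit read from the data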;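 note: plate controls were DMSO wells with enzyme for no effect and DMSO wells lacking enzyme for full effect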
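Assay system: recombinant HKDC1 hexokinase; detection: coupled resazurin fluorescence, excitation 525 nm, emission 613 nm; benchmarks: DMSO-plus-enzyme-mix negative control, buffer-substituted positive control; compound dosing: single 20 µM dose; schedule: 90 min at room temperature in dark; also added: glucose plus 1 mM ATP as hexokinase substrates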
PfM18AAP inh = blocks P. falciparum M18 aspartyl aminopeptidase. actives 1.2% (n = 290,000). recombinant PfM18AAP, H-Glu-NHMec fluorogenic cleavage. AID 1822. inhibition, % at 7.35 µM;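 active = inhibition above the campaign mean inhibition over all tested compounds plus 3 SD, cut at about 28% in these data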;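 note: 0% = plate median of test compound wells and 100% = 2 mM ZnCl2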
SUMO HTRF inh = inhibitors of human SUMOylation (UBC9); actives 0.36% (n = 290,000); inhibition, % at 35 µM; HTRF SUMOylation assay, SAE1/SAE2 + UBC9, in vitro; in the data active = inhibition above about 50%, passing the limit was not always enough
Target sequence (P63279 whole entry, looked up): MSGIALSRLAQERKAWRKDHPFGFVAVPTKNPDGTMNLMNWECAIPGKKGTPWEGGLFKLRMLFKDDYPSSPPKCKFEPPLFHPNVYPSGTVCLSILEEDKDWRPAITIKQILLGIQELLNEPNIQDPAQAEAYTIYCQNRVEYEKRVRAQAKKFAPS
HKDC1 act conf = confirmation of human HKDC1 activators | shares compounds with HKDC1 inhibitor | actives 14% (n = 740) | recombinant HKDC1, G6PDH/diaphorase resazurin fluorescence; stronger effect = lower value | AID 504708 | inhibition, % at 20 µM;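 active = inhibition at or below a set negative limit, negative inhibition meaning the enzyme was activated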
PfG6PD confirm = PfG6PD inhibition, single-dose confirmed. actives 34% (n = 2,400). shares compounds with PfGluPho inh. AID 504753. inhibition, % at 20 µM. recombinant PfGluPho, NADPH-diaphorase-resazurin fluorescence;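 active = inhibition of at least 50% at 20 µM in any single replicate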;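 note: 0% = DMSO with substrate and 100% = DMSO lacking glucose-6-phosphate substrate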
Diaphorase 10uM = counter-screen for P. falciparum G6PD inhibitors: diaphorase inhibitors, oxidizers | shares compounds with PfGluPho inh | diaphorase-coupled resazurin reduction, fluorescence, NADPH 10 uM | inhibition, % at 20 µM | actives 39% (n = 820) | AID 504862;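 active = average inhibition reaching 50% or more with the compound at 20 µM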;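 note: resorufin red fluorescence formed as diaphorase reduces resazurin using NADPH; 0% = DMSO with enzyme and 100% = DMSO without enzyme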
Diaph ctr 30uM = inhibits diaphorase or oxidizes, flagging false PfG6PD hits; actives 29% (n = 820); Diaphorase/resazurin coupled assay, resorufin fluorescence, 30 uM NADPH; inhibition, % at 20 µM; shares compounds with PfGluPho inh;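 active = inhibition averaging 50% or more, tested at 20 µM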;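 note: 0% = DMSO with enzyme and 100% = DMSO wells lacking diaphorase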
* = called active by the depositor; nt = no result given. Most compounds without a hit are left out; they make up all but 2.4% or so of the library.

SMILES	PfGluPho inh	A3A deaminase	A3G deaminase	HKDC1 inhibitor	PfM18AAP inh	SUMO HTRF inh	HKDC1 act conf	others
Cc1cc(C)c2c(=O)[nH]cnc2n1	25.0	-0.7	-5.3	64.4*	-1.5	12.5	-14.3
CCOC(=O)c1c(C)[nH]c(C(=O)/C(C#N)=C/c2ccc(OC)c(OC)c2)c1C	-4.1	-9.3	-14.4	1.0	-4.3	15.8	nt
Cc1nnc(SC(=O)N2c3ccccc3Sc3ccccc32)s1	-2.4	-7.8	-12.1	33.0	2.5	-8.1	-10.7
COc1cc(/C=C2\SC(c3ccc(C)cc3)=NC2=O)cc(OC)c1O	75.2*	-5.9	-5.0	47.5*	17.1	-14.0	31.8	PfG6PD confirm=52.5*;Diaphorase 10uM=7.0;Diaph ctr 30uM=12.8
Cc1cccc(N=C2NN=C(c3ccc4c(c3)OCCO4)CS2)c1	12.3	-1.0	-3.6	-61.7	3.0	-15.5	-19.5
COc1ccc(-c2cc3ccccc3[nH]2)cc1	16.2	-3.5	-6.6	38.5*	6.9	7.0	30.6
O=C1OC(c2ccccc2)=N/C1=C/c1cccc(OC(=O)c2cccs2)c1	-16.5	-8.9	-8.4	39.4*	-9.1	nt	-8.8
COc1ccc(-n2c(=O)[nH]cc(C(=O)Nc3ccc4c(c3)OCO4)c2=O)cc1OC	6.5	-0.7	-3.5	-0.9	-3.1	32.4	nt
COCCN(C(=O)c1csnn1)C(C(=O)NC1CCCCC1)c1cccs1 (stereo unspecified)	9.7	-2.1	-2.6	-0.3	-0.8	7.6	nt
CCN1CCN(C(=O)CCc2nc3ccccc3n2-c2ccccc2)CC1	-6.2	-0.7	-1.5	4.0	-6.8	4.4	nt
Cc1ccc(S(=O)(=O)Nc2nc(C)c(C(=O)Nc3ccccc3)s2)cc1	-20.3	3.6	0.7	-9.4	-6.5	5.6	nt
O=S(=O)(Nc1ccc(O)c2ccccc12)c1cccs1	35.8	-3.4	-9.8	51.0*	21.6	80.7	30.6
CC(=O)NC1C(=O)N(CCN2CCOCC2)c2ccc(Cl)cc21 (stereo unspecified)	11.8	nt	nt	82.4*	21.9	nt	60.6
COc1cc(S(=O)(=O)N2CCN(Cc3ccccc3)CC2)ccc1Br	5.1	-1.9	-4.7	5.2	-0.5	-11.3	nt
Cc1cccc(N=C2NN=C(c3c(C)[nH]c4ccccc34)CS2)c1	27.8	-4.5	-5.8	-41.0	0.9	17.3	-17.7
CCOC(=O)c1c(C)[nH]c(C2=NNC(=Nc3ccc(OCC)cc3)SC2)c1C	20.5	nt	nt	-136.6	-10.9	-6.1	-122.3*
CC(=NNC(=S)SCc1ccccc1)c1ccccn1	-5.8	nt	nt	-46.5	nt	nt	-28.3*
COc1ccccc1Nc1nnc(SCc2nnc(-c3cc(OC)c(OC)c(OC)c3)o2)s1	31.7	-6.6	-8.4	34.6	-2.9	-2.8	33.4
CCc1ccc(S(=O)(=O)NCCc2cn3ccccc3n2)s1	9.4	1.6	-4.5	39.4*	-2.3	-4.4	7.7
Cc1cc(NC(=O)c2ccccc2)ncc1NC(=O)c1cccs1	12.0	-2.7	-6.0	13.4	-12.8	6.5	nt
COc1cc(/C=C2/C(=O)N(c3ccc(Br)cc3)N=C2C)cc(OC)c1OC	-1.8	-3.0	-5.5	7.8	9.8	1.0	nt
CC(=O)Nc1ccc(C(=O)OCC(=O)N(c2ccccc2)C2CCCCC2)cc1	-1.6	15.7	-3.8	-3.3	nt	nt	nt
O=C1NN(c2ccc(F)c(Cl)c2)C(=O)/C1=C\c1cccc(OC(=O)c2cccs2)c1	-0.4	-1.5	-5.3	43.7*	-23.2	6.2	27.0
Cc1ccc(NC(=O)CN2C(=O)S/C(=C\c3cccn3-c3cccc(C(=O)O)c3)C2=O)c(C)c1	-40.1	25.8	14.8	32.5	5.0	83.4*	-23.0
O=C(CSc1nc2ccccc2o1)c1cc2ccccc2oc1=O	-22.6	-3.3	-5.5	2.2	11.7	13.6	nt
SMILES	PfGluPho inh	A3A deaminase	A3G deaminase	HKDC1 inhibitor	PfM18AAP inh	SUMO HTRF inh	HKDC1 act conf	others
NNc1ncnc2sc3c(c12)CCC3	2.0	-1.9	-4.0	-102.3	24.7	-6.1	-4.8
O=C1CSC(=S)N1N=Cc1ccccc1O	47.2	nt	nt	-42.0	nt	nt	-9.4
O=c1cnnc(N/N=C/c2ccccn2)[nH]1	46.3	2.2	1.2	5.6	7.6	-69.6	nt	PfG6PD confirm=27.0
S=C(NCc1ccccn1)NN=Cc1ccccn1	52.4	nt	nt	-44.1	nt	nt	-45.4*
Cn1nccc1C(=O)N1CCN(c2cccc(Cl)c2)CC1	13.9	-7.8	2.7	38.7*	0.9	-3.0	-28.9
O=C(CCl)N1c2ccccc2Sc2c1ccc1ccccc21	22.6	nt	nt	44.2*	nt	nt	4.8
Cn1cc(CNCC2CCCO2)c(-c2ccc(Oc3ccccc3)cc2)n1 (stereo unspecified)	-3.0	-4.4	-8.9	0.5	-2.4	-0.6	nt
O=C(C1=C(O)C(=O)N(c2nc3ccc(Cl)cc3s2)C1c1ccco1)c1ccco1 (stereo unspecified)	12.1	87.7	40.6	36.3*	nt	nt	-23.1
O=c1cc(-c2cccc(Br)c2)nc(-c2ccccc2F)o1	-0.2	-0.4	-3.3	30.9	0.1	11.5	12.3
COc1cc(OC)c(C(=O)C=Cc2ccc(OC)c(OC)c2)c(OC)c1	-14.4	nt	nt	5.4	nt	nt	nt
Cn1c2ccccc2c(=O)c2c(=O)n(-c3ccccc3)c(C3CCCCC3)nc21	7.2	-0.2	-1.3	43.3*	0.4	-14.9	18.2
COc1ccc(OC)c(/C=N/n2c(COc3ccccc3)n[nH]c2=S)c1	18.1	-2.1	1.1	-0.9	20.2	13.1	nt
COc1ccccc1C(=O)N/N=C/c1ccc2c(c1)OCO2	20.4	-1.7	2.1	-5.3	-5.1	-5.5	nt
O=C(O)c1ccc2ncsc2c1	4.2	-0.3	-7.6	40.7*	62.4*	38.7	48.1
C=C(C)c1sc(-c2ccc(Cl)cc2)nc1C	14.3	-3.5	-19.5	-2.1	nt	nt	nt
O=S(=O)(/N=C/c1c(O)ccc2ccccc12)c1ccccc1	29.0	1.7	5.8	44.2*	-0.6	-3.7	19.5
Cc1ccc(-n2nc3cc(C)c(N)cc3n2)cc1	22.4	-1.4	-5.7	12.3	-15.3	27.3	nt

Source: PubChem
